From PubChem
A selection: hits, their analogues and other compounds. The true share with any hit is near 4.3%.
SUMO HTRF inh – blocks human SUMOylation mediated by UBC9; P63279; HTRF SUMOylation assay, SAE1/SAE2 + UBC9, in vitro; inhibition, % at 35 µM; actives 0.36% (n = 290,000); AID 2006; in the data active means inhibition above about 50%, passing the limit was not always enough; inconclusive means no clear call, values can overlap the other calls
Target sequence (P63279 whole entry, looked up): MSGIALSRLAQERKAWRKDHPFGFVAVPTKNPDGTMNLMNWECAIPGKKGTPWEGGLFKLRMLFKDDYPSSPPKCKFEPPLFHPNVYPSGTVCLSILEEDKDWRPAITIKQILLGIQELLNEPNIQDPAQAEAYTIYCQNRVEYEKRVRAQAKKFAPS
ALR inh – blocks human ALR sulfhydryl oxidase activity; P55789; purified ALR, DTT oxidation, H2O2 HRP-luminol luminescence; inhibition, % (test concentration not listed); actives 3.8% (n = 290,000); AID 485317;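 active means mean replicate inhibition above about 79%, with every replicate also reaching it, limit read from the data; inconclusive means only one of the two criteria met; inactive means mean below limit and not every replicate reaching it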
PREPL inhibitor – inhibitors of human prolyl oligopeptidase-like enzyme PREPL; Q4J6C6; recombinant PREPL, fluorescence polarization activity-based probe; inhibition, % at 5.96 µM; actives 0.68% (n = 320,000); AID 2751; in the data active means inhibition above about 43%;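 further: 0% = enzyme with DMSO and 100% = wells lacking enzyme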
RBBP9 inhibitor – inhibitors of human serine hydrolase RBBP9. AID 1515. recombinant RBBP9, FP-Rh probe fluorescence polarization. actives 0.2% (n = 220,000). inhibition, % at 7.94 µM;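 active means inhibition above the campaign mean of all tested compounds plus 3 SD, cut at about 14% in these data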;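 further: plate controls were DMSO wells with RBBP9 for no effect and wells lacking RBBP9 protein for full effect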
Target sequence (O75884 whole entry, looked up): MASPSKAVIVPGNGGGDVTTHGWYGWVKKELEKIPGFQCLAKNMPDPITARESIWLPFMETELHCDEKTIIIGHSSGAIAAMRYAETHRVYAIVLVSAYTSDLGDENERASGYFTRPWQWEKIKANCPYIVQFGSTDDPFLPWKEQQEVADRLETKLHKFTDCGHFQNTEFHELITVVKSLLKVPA
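Assay system: recombinant human RBBP9; Reagent: Serine-hydrolase probe FP-Rh, 375 nM pre-mixing; Doses: 7.94 µM single dose, 0.794% DMSO; Incubation: 30 min then 45 min, 25 °C; Detection: fluorescence polarization (mP), excitation 525 nm, emission 598 nm; Evaluation: percent inhibition from mP, scaled between DMSO and no-protein wells.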
UBC13 inh – blocks human UBC13 polyubiquitin chain formation. actives 0.47% (n = 330,000). inhibition, % at 20 µM. AID 485273. TR-FRET; in the data active means inhibition above about 45%, passing the limit was not always enough; inconclusive means no clear call, values can overlap the other calls
Target sequence (P61088 whole entry, looked up): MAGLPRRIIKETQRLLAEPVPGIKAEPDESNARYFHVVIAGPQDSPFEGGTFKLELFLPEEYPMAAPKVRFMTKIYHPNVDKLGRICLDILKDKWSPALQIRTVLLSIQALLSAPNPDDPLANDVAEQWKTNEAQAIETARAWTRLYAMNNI
Rin1-Abl PPI inh – blocks binding of human Rin1 to Abl; P00519+Q13671; TR-FRET Rin1/Abl binding, biochemical; inhibition, % at 7.35 µM; actives 0.4% (n = 360,000); in the data active means inhibition above about 5%, passing the limit was not always enough
Numbers without * were called inactive; i = inactive; ? = inconclusive; . = no result given.

SMILES	SUMO HTRF inh	ALR inh	PREPL inhibitor	RBBP9 inhibitor	UBC13 inh	Rin1-Abl PPI inh
Cc1ccn2c(NC3CCCCC3)c(C)nc2c1	26.1	95.2*	13.4	2.6	7.5	2.1
CC(C)(C)NC(=O)CSc1nc2cc(S(=O)(=O)N3CCCCC3)ccc2o1	.	-1.8	8.3	.	5.5	2.5
Cc1ccc(NC(=O)c2cc(C)n(-c3ccccc3)c2C)cc1	3.9	7.7	-10.2	-10.3	6.9	-1.4
COC(=O)c1ccccc1NC(=O)Oc1ccc(C(C)C)cc1	5.2	92.3*	3.6	0.6	2.7	-2.9
CC(C)[C@H](CO)N(Cc1cccc(F)c1)c1nc(Nc2cccc(Cl)c2)c2ncn(C(C)C)c2n1	-11.7	-6.9	25.3	.	-3.4	2.1
Cc1ccc(S(=O)(=O)NCc2ccccc2)cc1C(=O)NC(C)c1ccc(S(N)(=O)=O)cc1 (stereo unspecified)	.	.	.	.	1.5	1.7
O=C(CSc1nncs1)NNC(=O)c1ccco1	.	.	-2.3	.	10.0	3.7
COc1ccc2c(c1)c(=O)oc1cc(OCC(=O)N3CCc4ccccc4C3)ccc12	23.9	-6.9	5.1	13.1	21.4	3.4
Oc1ccccc1-c1nc(NC2CCCC2)c2ccccc2n1	15.6	0.2	-1.3	.	5.0	-0.8
CCN(CC)c1ccc(CNc2nc3ccccc3n2C)cc1	-0.9	98.0*	18.5	-7.5	-3.7	-1.1
Cc1cc(C)n2nc(CC#N)c(C#N)c2n1	21.4	-0.3	18.1	-9.1	10.2	-0.7
CC(=O)c1ccc(OCC(O)CN2CCN(S(=O)(=O)c3c(C)c(C)cc(C)c3C)CC2)cc1 (stereo unspecified)	1.0	-18.0	-1.3	.	3.9	0.8
CCCCOCC(O)CCc1n[nH]c(=S)n1-c1ccccc1 (stereo unspecified)	9.9	.	4.3	-2.1	-0.1	2.5
CCNC(=O)C1(C)CCCN1Cc1c(F)cccc1F (stereo unspecified)	.	.	.	.	.	3.6
CCN=c1scc(C)n1/N=C/c1cc(Br)c(O)c(OC)c1	0.2	86.6*	8.1	-4.4	-14.4	-1.9
O=C(CCC1CCCN(C(=O)CCN2CCCCC2=O)C1)NCc1ccccc1F (stereo unspecified)	5.9	3.2	3.2	-7.7	-0.5	1.9
CC(C)c1cccc(-c2ccc3c(c2)S(=O)(=O)c2cccc(C(=O)NCc4ccccc4Cl)c2C3=O)c1	.	-4.8	25.6	.	-12.2	2.5
c1ccc(CNc2ccc(N3CCOCC3)cc2)cc1	.	99.0*	40.9	.	6.0	2.4
CCOC(=O)CNC(=O)CSc1nc(Cc2cccs2)nc2ccccc12	2.1	78.7*	5.9	-6.3	-2.6	-4.7
CCn1cc(C(=O)N2CCN(c3cccc(Cl)c3)CC2)c2cc(OC)c(OC)cc2c1=O	7.5	3.3	22.8	6.2	-16.3	1.5
COc1ccc(-c2cccc(NC(=O)c3ccc4c(c3)OCO4)c2)nn1	.	-10.4	-9.7	.	2.5	4.4
CN(C)c1ccc(NC(=O)c2cccc(N3C(=O)CCC3=O)c2)cc1	10.6	99.0*	4.6	-1.4	-9.1	0.2
N#Cc1c(N2CCCC(O)C2)nc(N)c2c(N)nc3c(c12)CC(=O)N3C12CC3CC(CC(C3)C1)C2 (stereo unspecified)	99.4*	-62.5	22.9	1.4	-21.5	1.8
C=C(C)CN(CC)c1nc(N)c2c(N)nc3c(c2c1C#N)CC(=O)N3C12CC3CC(CC(C3)C1)C2	61.7*	-3.4	27.6	-0.6	-41.6	-0.5
COc1cc(/C=C2\SC(=S)N(NC(=O)c3cccnc3)C2=O)ccc1O	14.2	99.1*	-254.9	-69.6	-94.2	-5.5
SMILES	SUMO HTRF inh	ALR inh	PREPL inhibitor	RBBP9 inhibitor	UBC13 inh	Rin1-Abl PPI inh
O=C(CSc1nccc(=O)[nH]1)Nc1ccc2c(c1)OCCO2	15.6	98.3*	7.3	-2.0	8.6	0.6
O=C(NNc1ccccn1)C(=O)NNS(=O)(=O)c1ccc(F)cc1	-12.7	99.2*	3.0	-7.3	34.7	-1.2
CCn1c2ccccc2c2cc(NC(=O)c3ccc(=O)oc3)ccc21	35.7	-12.7	70.7*	-2.8	-25.2	-3.0
CCCN(C(=O)c1ccccc1Cc1ccccc1)C1CCS(=O)(=O)C1 (stereo unspecified)	.	-1.8	-4.9	.	1.6	1.8
CC1CCC2(CC1)NC(=S)N(c1ccccc1)N2 (stereo unspecified)	15.7	93.4*	3.9	0.9	-0.4	-0.3
CCCCCCCCCCCCCCCC[N+](C)(C)CC	.	-29.0	32.5	.	90.7*	-1.5
Cc1cc(=O)[nH]c(SCc2ccccc2)n1	14.4	0.4	12.5	.	-7.8	-2.0
CC(C)NC(=O)Nc1cccs1	10.0	96.7*	5.4	-12.6	3.3	-4.0
COc1ccc(-c2c(C(F)(F)F)[nH]n3c(=O)cc(-c4ccccc4)nc23)cc1	50.9*	-12.2	7.7	-1.1	?	-3.5
O=C(NC(=S)/C(=C1\CCCCCN1)[N+](=O)[O-])c1ccccc1	.	-3.4	6.0	.	3.3	1.4
O=C(CSc1n[nH]c(=O)[nH]c1=O)Nc1ccc2c(c1)C(=O)c1ccccc1C2=O	87.6*	.	35.1	-7.7	-16.4	-2.9
Cn1c(-c2ccccc2)n[nH]c1=S	13.4	92.6*	2.6	3.2	4.0	2.6
CCN(Cc1nc2ccccc2n1C)c1ccccc1	13.3	98.5*	1.7	.	-1.9	-1.7
COCC(C)NC(=O)c1cc(-c2cccc(OC)c2)on1 (stereo unspecified)	22.9	-5.4	5.5	-10.2	-1.6	-1.3
COc1ccccc1S(=O)Cc1ccc(C(=O)NC2CCCC2)o1 (stereo unspecified)	12.9	94.3*	-5.0	-9.3	9.7	-2.3
CCCn1cnc2c(N)c(C)c(C)cc21	-13.9	83.0*	11.4	-0.5	5.6	1.8
COCCCN1C(=O)c2ccc(C(=O)N3CCN(c4ccccc4OC)CC3)cc2C1=O	23.2	5.3	24.2	.	-2.1	-1.5
CC1Sc2ccc(C(=O)NCc3cccc(C(F)(F)F)c3)cc2NC1=O (stereo unspecified)	.	.	13.1	.	-12.2	3.5
Cc1cccc(N2CC(C(=O)Nc3nnc(SCC(=O)NCC4CCCO4)s3)CC2=O)c1 (stereo unspecified)	5.3	6.2	5.3	.	-4.2	0.3
CCN(CC)c1ccc(CNc2nc3ccccc3n2CCN2CCCCC2)cc1	15.0	98.5*	30.3	6.5	15.9	4.4
COc1ccc(OC)c(-c2csc(NC(=O)CSCc3c(C)noc3C)n2)c1	.	98.0*	5.4	.	-1.3	-1.6
Cc1c(NC(C)c2cc(Cl)ccc2O)c(=O)n(-c2ccccc2)n1C (stereo unspecified)	-13.7	90.8*	0.4	-2.3	2.9	-0.4
Cc1cc(C)c(C)c(OCCn2ccnc2)c1	10.0	-9.7	0.1	.	0.6	-1.7
